Data published in ChEMBL document CHEMBL3259792 (Eur J Med Chem, 2014).

What was measured:
[1] = test system: Human immunodeficiency virus 1; test: Ratio of EC50 for HIV1 harboring reverse transcriptase K103N/Y181C double mutant to EC50 for wild type HIV1 NL4.3; format: functional
Method in brief: (§1)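 Fold change is the EC50 against the named mutant strain divided by the EC50 against wild-type HIV-1 NL4-3. […] Means of 2–3 independent experiments in triplicate.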

[2] = test system: Human immunodeficiency virus 1; test: Antiviral activity against HIV1 harboring reverse transcriptase Y188L mutant infected in human MT4 cells assessed as inhibition of virus-induced cell death measured after 5 days of infection by MTT method; format: functional, organism-based; conditions: Human immunodeficiency virus 1, MT4, 120 h
Method in brief: (§2)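 MT-4 cells infected with the named NNRTI-resistant HIV-1 RT mutant strain, in the presence of a range of compound concentrations. Viable cells counted at day 5 post-infection by tetrazolium (MTT) colorimetry. […] Mean of 2–3 independent experiments, each in triplicate.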

[3] = test system: Human immunodeficiency virus 1; test: Ratio of EC50 for HIV1 harboring reverse transcriptase Y181C mutant to EC50 for wild type HIV1 NL4.3; format: functional; method in brief: as §1
[4] = biological target: Human immunodeficiency virus type 1 reverse transcriptase (Human immunodeficiency virus 1, UniProt Q72547, K103N); test: Inhibition of HIV1 wild-type reverse transcriptase K103N mutant using [3H]dTTP by scintillation counting
[5] = test system: Human immunodeficiency virus 1; test: Antiviral activity against HIV1 harboring reverse transcriptase K103N mutant infected in human MT4 cells assessed as inhibition of virus-induced cell death measured after 5 days of infection by MTT method; format: functional, organism-based; conditions: Human immunodeficiency virus 1, MT4, 120 h; method in brief: as §2
[6] = test system: Human immunodeficiency virus 1; test: Ratio of EC50 for HIV1 harboring reverse transcriptase K103N mutant to EC50 for wild type HIV1 NL4.3; format: functional; method in brief: as §1
[7] = biological target: T1, Human immunodeficiency virus type 1 reverse transcriptase (Human immunodeficiency virus 1, UniProt Q72547); test: Inhibition of HIV1 wild-type reverse transcriptase Y181I/Y181C mutant using [3H]dTTP by scintillation counting
[8] = biological target: T1, Human immunodeficiency virus type 1 reverse transcriptase; test: Inhibition of HIV1 wild-type reverse transcriptase using [3H]dTTP by scintillation counting
[9] = test system: Human immunodeficiency virus 1; test: Antiviral activity against HIV1 NL4.3 infected in human MT4 cells assessed as inhibition of virus-induced cell death measured after 5 days of infection by MTT method; format: functional, organism-based; conditions: Human immunodeficiency virus 1, NL4.3, MT4, 120 h
Method in brief: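 Lymphoid MT-4 cells (NIH AIDS Reagent Program) infected with HIV-1 NL4-3 in the presence of varying compound concentrations. On day 5 post-infection, viable cells were counted by MTT tetrazolium colorimetry. EC₅₀ = concentration inhibiting virus-induced cell death by 50%. Means of two to three independent experiments, each in triplicate.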

[10] = test system: Human immunodeficiency virus 1; test: Antiviral activity against HIV1 harboring reverse transcriptase K103N/Y181C double mutant infected in human MT4 cells assessed as inhibition of virus-induced cell death measured after 5 days of infection by MTT method; format: functional, organism-based; conditions: Human immunodeficiency virus 1, MT4, 120 h; method in brief: as §2
[11] = test system: Human immunodeficiency virus 1; test: Antiviral activity against HIV1 harboring reverse transcriptase Y181C mutant infected in human MT4 cells assessed as inhibition of virus-induced cell death measured after 5 days of infection by MTT method; format: functional, organism-based; conditions: Human immunodeficiency virus 1, MT4, 120 h; method in brief: as §2
[12] = Selectivity index, ratio of CC50 for human MT4 cells to EC50 for HIV1 NL4.3 infected in human MT4 cells; format: toxicity, cell-based; conditions: read-out: Ratio CC50/EC50
Method in brief: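 Ratio CC₅₀/EC₅₀. CC₅₀ is from mock-infected MT-4 cells and EC₅₀ from HIV-1 NL4-3-infected MT-4 cells, both read by MTT at day 5 post-infection.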

[13] = test system: Human immunodeficiency virus 1; test: Ratio of EC50 for HIV1 harboring reverse transcriptase Y188L mutant to EC50 for wild type HIV1 NL4.3; format: functional; method in brief: as §1
[14] = Cytotoxicity against human MT4 cells assessed as cell viability by MTT assay; format: cell-based
Method in brief: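 Mock-infected MT-4 cells exposed to a range of compound concentrations. Viable cells measured by MTT colorimetry at day 5. CC₅₀ = concentration causing 50% death of non-infected cells. Means of two to three independent experiments, each in triplicate.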

[15] = test system: Human immunodeficiency virus 2; test: Antiviral activity against HIV-2 ROD infected in human CEM cells assessed as protection of cells monitored by giant cell formation by microscopy; format: functional, organism-based; conditions: Human immunodeficiency virus 2, ISOLATE ROD, CCRF-CEM
Method in brief: (§3)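 Human CEM cultures (~3 × 10⁵ cells/mL) infected with ~100 CCID₅₀ per mL of HIV-1 IIIB or HIV-2 ROD, seeded with serial compound dilutions. Incubated 4 days at 37 °C; syncytium (giant cell) formation scored by microscopy. EC₅₀ = concentration protecting cells from viral cytopathicity by 50%. Means of two to three independent experiments, each in triplicate.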

[16] = test system: Human immunodeficiency virus 1; test: Antiviral activity against HIV1 harboring reverse transcriptase […] mutant infected in human MT4 cells assessed as inhibition of virus-induced cell death measured after 5 days of infection by MTT method; format: functional, organism-based; conditions: Human immunodeficiency virus 1, MT4, 120 h; method in brief: as §2
[17] = test system: Human immunodeficiency virus 1; test: Antiviral activity against HIV1 3B infected in human CEM cells assessed as protection of cells monitored by giant cell formation by microscopy; format: functional, organism-based; conditions: Human immunodeficiency virus 1, 3B, CCRF-CEM; method in brief: as §3
[18] = test system: Human immunodeficiency virus 1; test: Ratio of EC50 for HIV1 harboring reverse transcriptase […] mutant to EC50 for wild type HIV1 NL4.3; format: functional; method in brief: as §1
[19] = biological target: Human immunodeficiency virus type 1 reverse transcriptase (Human immunodeficiency virus 1, UniProt Q72547, L100I); test: Inhibition of HIV1 wild-type reverse transcriptase L100I mutant using [3H]dTTP by scintillation counting
Method in brief: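 RNA-dependent DNA polymerase activity of recombinant RT (2–4 nM) on poly(rA)/oligo(dT) 10:1 with [3H]dTTP (1 Ci/mmol). Incubation at 37 °C. Acid-insoluble radioactivity collected on GF/C filters after 5% cold TCA, counted by scintillation.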

Structure (SMILES) | Ratio EC50 [1] | EC50 [2] [nM] | Ratio EC50 [3] | IC50 [4] [nM] | EC50 [5] [nM] | Ratio EC50 [6] | IC50 [7] [nM] | IC50 [8] [nM] | EC50 [9] [nM] | EC50 [10] [nM] | EC50 [11] [nM] | selectivity ratio [12] | Ratio EC50 [13] | CC50 [14] [nM] | EC50 [15] [nM] | EC50 [16] [nM] | EC50 [17] [nM] | Ratio EC50 [18] | IC50 [19] [nM]
Cc1ccc(CNC(=O)c2[nH]c3ccc(Cl)cc3c2S(=O)(=O)c2cc(C)cc(C)c2)cc1 | >10105 | > 21200 | 103 | > 20000 | 385 | 183 | > 20000 | 50 | 2.1 | > 21200 | 215 | 10100 | >10105 | 21200 | – | – | – | – | –
Cc1cc(C)cc(S(=O)(=O)c2c(C(=O)NCCc3ccc(Cl)cc3)[nH]c3ccc(Cl)cc23)c1 | 602 | – | 36 | 60 | ≥ 2000 | >=37 | > 20000 | 89 | 53.8 | 32400 | 1700 | 602 | – | 32400 | > 10000 | 190 | 68 | 3.5 | 960
Cc1cc(C)cc(S(=O)(=O)c2c(C(=O)NCCc3cccc(Cl)c3)[nH]c3ccc(Cl)cc23)c1 | 7274 | – | 218 | 5940 | 180 | 45 | > 20000 | 83 | 4 | 29100 | 870 | 7270 | – | 29100 | > 10000 | 31 | 11 | 7.8 | 10
Cc1cc(C)cc(S(=O)(=O)c2c(C(=O)NCCc3ccccc3Cl)[nH]c3ccc(Cl)cc23)c1 | 11243 | – | 63 | 3140 | 37 | 9.3 | > 20000 | 131 | 4 | 45000 | 250 | 11200 | – | 45000 | > 10000 | 24 | 9.4 | 6 | 270
Cc1cc(C)cc(S(=O)(=O)c2c(C(=O)NCc3ccc(N(C)C)cc3)[nH]c3ccc(Cl)cc23)c1 | >3332 | > 40300 | 85 | – | 322 | 27 | – | – | 12.1 | > 40300 | 1030 | 3360 | >3332 | 40700 | – | – | – | – | –
Cc1cc(C)cc(S(=O)(=O)c2c(C(=O)NCc3ccc(Cl)cc3)[nH]c3ccc(Cl)cc23)c1 | >6255 | > 51300 | 55 | 7500 | 103 | 13 | > 20000 | 57 | 8.2 | > 51300 | 451 | > 6260 | >6255 | > 51300 | – | – | – | – | –
Cc1ccc(CCNC(=O)c2[nH]c3ccc(Cl)cc3c2S(=O)(=O)c2cc(C)cc(C)c2)cc1 | >2268 | – | 79 | > 20000 | > 50000 | 2183 | > 20000 | 2000 | 22.9 | > 51900 | 1800 | > 2270 | – | > 52000 | > 50000 | – | 33 | – | 16200
Cc1ccnc2c1NC(=O)c1cccnc1N2C1CC1 [NEVIRAPINE] | – | > 3760 | – | – | > 3760 | – | – | – | 112 | > 3760 | > 3760 | – | – | > 18800 | > 10000 | 60 | – | – | –
O=C1Nc2ccc(Cl)cc2[C@@](C#CC2CC2)(C(F)(F)F)O1 [EFAVIRENZ] | – | 760 | – | – | 130 | – | – | – | 15.9 | > 317 | 160 | – | – | > 15800 | > 10000 | 22 | – | – | –
Cc1cn([C@H]2C[C@H](N=[N+]=[N-])[C@@H](CO)O2)c(=O)[nH]c1=O [ZIDOVUDINE] | – | 33 | 1.6 | – | 16 | 4.3 | – | – | 3.7 | 16 | 6 | > 8270 | 8.9 | > 30600 | – | – | – | – | –
COc1ccc(CNC(=O)c2[nH]c3ccc(Cl)cc3c2S(=O)(=O)c2cc(C)cc(C)c2)cc1 | >186557 | > 39200 | 100 | > 20000 | 21 | 100 | > 20000 | 3.7 | 0.21 | > 39200 | 21 | 190000 | >186557 | 39900 | – | – | – | – | –
Cc1cc(C)cc(S(=O)(=O)c2c(C(=O)NCC(C)c3ccccc3)[nH]c3ccc(Cl)cc23)c1 (racemic) | >94938 | > 19900 | 1386 | – | 29 | 138 | – | – | 0.21 | > 19900 | 291 | 94900 | >94938 | 19900 | – | – | – | – | –
Cc1cc(C)cc(S(=O)(=O)c2c(C(=O)NCc3ccc([N+](=O)[O-])cc3)[nH]c3ccc(Cl)cc23)c1 | >25103 | > 50200 | 35 | 218 | 120 | 60 | > 20000 | 50 | 2 | > 50200 | 70 | > 25100 | >25103 | > 50200 | – | – | – | – | –
Cc1cc(C)cc(S(=O)(=O)c2c(C(=O)NCCc3ccccc3C)[nH]c3ccc(Cl)cc23)c1 | >8383 | – | – | 12400 | 100 | 16 | > 20000 | 288 | – | > 51900 | – | > 8380 | – | > 52000 | > 10000 | 20 | 9.1 | 3.2 | 200
Cc1cccc(CCNC(=O)c2[nH]c3ccc(Cl)cc3c2S(=O)(=O)c2cc(C)cc(C)c2)c1 | >8383 | – | 194 | > 20000 | 260 | 42 | > 20000 | 190 | 6.2 | > 51900 | 1200 | > 8380 | – | > 52000 | > 25000 | 31 | 7.3 | 5 | 1300
